ChEMBL document CHEMBL2021883, “Amino acid, dipeptide and pseudodipeptide conjugates of ring-substituted 8-aminoquinolines: synthesis and evaluation of anti-infective, β-haematin inhibition and cytotoxic activities” (Eur J Med Chem, 2012)
In brackets after ≈: the same amount, converted by molar mass. Activity calls are given as the source filed them. Unless noted, the calls are words filed in the database; no cut-off is given here.

Legend:
Leishmania donovani = test: Antileishmanial activity against Leishmania donovani promastigote by Alamar Blue assay; assay type: functional, organism-based
Plasmodium falciparum [1] = test: Antimalarial activity against chloroquine-sensitive Plasmodium falciparum D6 assessed as plasmodial LDH activity; assay type: functional, organism-based
Plasmodium falciparum [2] = test: Antimalarial activity against chloroquine-resistant Plasmodium falciparum W2 assessed as plasmodial LDH activity; assay type: functional, organism-based
Vero = test: Cytotoxicity against african green monkey Vero cells upto 23.8 […] by neutral dye assay; assay type: cell-based, Chlorocebus sabaeus
Summary of the method: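 Vero monkey kidney cells were exposed to compound up to a highest concentration of 23.8, with viability read by neutral red uptake.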

[3] = Inhibition of beta-hematin formation; assay type: functional
Staphylococcus aureus [4] = test: Antimicrobial activity against Staphylococcus aureus ATCC 29213 by CLSI method; assay type: functional, organism-based
Staphylococcus aureus [5] = test: Antimicrobial activity against methicillin-resistant Staphylococcus aureus ATCC 43300 by CLSI method; assay type: functional, organism-based
[6] = system: Mycobacterium intracellulare; test: Antimicrobial activity against Mycobacterium intracellulare ATCC 23068 by Franzblau method; assay type: functional, organism-based
Escherichia coli = test: Antimicrobial activity against Escherichia coli ATCC 35218 by CLSI method; assay type: functional, organism-based
Pseudomonas aeruginosa = test: Antimicrobial activity against Pseudomonas aeruginosa ATCC 27853 by CLSI method; assay type: functional, organism-based
Summary of the method: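 Antibacterial testing used CLSI/NCCLS broth dilution for aerobically growing bacteria, with 20 as the highest test concentration.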

Aspergillus fumigatus = test: Antifungal activity against Aspergillus fumigatus; assay type: functional, organism-based
Summary of the method: (§1)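 Yeasts and A. fumigatus were tested by broth microdilution following the NCCLS antifungal standards. The highest test concentration was 20.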

Cryptococcus neoformans = test: Antifungal activity against Cryptococcus neoformans; assay type: functional, organism-based; summary of the method: as §1
Candida albicans [7] = test: Antifungal activity against Candida albicans at 20 ug/ml; assay type: functional, organism-based
Summary of the method: (§2)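 Broth dilution antifungal testing followed the NCCLS reference method for yeasts, with 20 as the highest test concentration. MIC was the lowest concentration with no detectable growth. MFC was the lowest concentration killing the organism.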

Candida albicans [8] = test: Fungicidal activity against Candida albicans at 20 ug/ml; assay type: functional, organism-based; summary of the method: as §2
[9] = Selectivity index, ratio of IC50 for african green monkey Vero cells to IC50 for chloroquine-resistant Plasmodium falciparum W2; assay type: toxicity, cell-based; settings: Vero cells versus Plasmodium falciparum W2, read-out: Ratio IC50
[10] = Leishmania donovani, read-out: IC50

| Compound | IC50 (Plasmodium falciparum [1]) | IC50 (Plasmodium falciparum [2]) | IC50 (Vero) | IC50 [3] | IC50 (Leishmania donovani) | IC90 (Leishmania donovani) | Activity (Staphylococcus aureus [4]) | Activity (Staphylococcus aureus [5]) | Activity [6] | Activity (Escherichia coli) | Activity (Pseudomonas aeruginosa) | also measured |
| --- | --- | --- | --- | --- | --- | --- | --- | --- | --- | --- | --- | --- |
| N=C(N)c1ccc(OCCCCCOc2ccc(C(=N)N)cc2)cc1 [PENTAMIDINE] | – | – | – | – | – | – | – | – | – | – | – | IC90 (Leishmania donovani; Leishmania donovani): 3.8 µg/mL (≈ 11.2 µM) |
| COc1cc(NC(C)CCCNC(=O)C[C@@H](NC(=O)[C@H](N)CCCCN)C(=O)O)c2nc(C(C)(C)C)ccc2c1 (some centres not stated) | Not Active | Not Active | Non-toxic | > 1000 µM | Not Active | inactive | inactive | inactive | inactive | inactive | inactive | – |
| COc1cc(NC(C)CCCNC(=O)[C@@H](CCCCN)NC(=O)[C@H](N)CCCCN)c2ncccc2c1 (some centres not stated) | Not Active | Not Active | Non-toxic | 310 µM | – | – | inactive | inactive | inactive | inactive | inactive | IC90 (Leishmania donovani; Leishmania donovani): 7 µg/mL (≈ 13.6 µM); IC50 (Leishmania donovani; [10]): 3.5 µg/mL (≈ 6.79 µM); Activity (Aspergillus fumigatus): inactive; IC50 (Cryptococcus neoformans): 3.5 µg/mL (≈ 6.79 µM); MFC (Cryptococcus neoformans): 5 µg/mL (≈ 9.7 µM); MIC (Cryptococcus neoformans): 5 µg/mL (≈ 9.7 µM); Activity (Candida albicans [7]): inactive; Activity (Candida albicans [8]): inactive |
| COc1cc(NC(C)CCCN)c2nc(C(C)(C)C)ccc2c1 (configuration not stated) | – | – | – | 2.9 µM | – | – | – | – | – | – | – | – |
| COc1cc(NC(C)CCCNC(=O)CC[C@@H](NC(=O)[C@H](N)CCCN)C(=O)O)c2ncccc2c1 (some centres not stated) | Not Active | Not Active | Non-toxic | > 1000 µM | Not Active | inactive | inactive | inactive | inactive | inactive | inactive | – |
| COc1cc(NC(C)CCCNC(=O)NCCCC[C@H](N)C(=O)O)c2ncccc2c1 (some centres not stated) | Not Active | Not Active | Non-toxic | > 1000 µM | Not Active | inactive | inactive | inactive | inactive | inactive | inactive | – |
| COc1cc(NC(C)CCCN)c2ncccc2c1 (configuration not stated) [PRIMAQUINE] | – | – | Non-toxic | > 1000 µM | – | inactive | – | – | – | – | – | – |
| COc1cc(NC(C)CCCNC(=O)CC[C@@H](NC(=O)[C@H](N)CCCCN)C(=O)O)c2ncccc2c1 (some centres not stated) | Not Active | Not Active | Non-toxic | > 1000 µM | – | – | inactive | inactive | inactive | inactive | inactive | IC90 (Leishmania donovani; Leishmania donovani): 36 µg/mL (≈ 69.7 µM); IC50 (Leishmania donovani; [10]): 20.1 µg/mL (≈ 38.9 µM) |
| COc1cc(NC(C)CCCNC(=O)CC[C@H](NC(=O)[C@@H](N)CCCN)C(=O)O)c2ncccc2c1 (some centres not stated) | Not Active | Not Active | Non-toxic | > 1000 µM | Not Active | inactive | inactive | inactive | inactive | inactive | inactive | – |
| COc1cc(NC(C)CCCNC(=O)[C@@H](CCCN)NC(=O)[C@H](N)CCCN)c2ncccc2c1 (some centres not stated) | Not Active | – | Non-toxic | 420 µM | – | inactive | inactive | inactive | inactive | inactive | inactive | IC50 (Plasmodium falciparum [2]; Plasmodium falciparum, W2, read-out: IC50): 4.76 µg/mL (≈ 9.76 µM); IC50 (Leishmania donovani; [10]): 40 µg/mL (≈ 82 µM); selectivity ratio [9]: > 5; Activity (Aspergillus fumigatus): inactive; IC50 (Cryptococcus neoformans): 3.5 µg/mL (≈ 7.18 µM); MFC (Cryptococcus neoformans): 5 µg/mL (≈ 10.3 µM); MIC (Cryptococcus neoformans): 5 µg/mL (≈ 10.3 µM); Activity (Candida albicans [7]): inactive; Activity (Candida albicans [8]): inactive |
| COc1cc(NC(C)CCCNC(=O)CC[C@H](NC(=O)[C@@H](N)CCCN)C(=O)O)c2nc(C(C)(C)C)ccc2c1 (some centres not stated) | Not Active | Not Active | Non-toxic | > 1000 µM | Not Active | inactive | inactive | inactive | inactive | inactive | inactive | Activity (Aspergillus fumigatus): inactive; IC50 (Cryptococcus neoformans): 15 µg/mL (≈ 26.8 µM); MFC (Cryptococcus neoformans): 20 µg/mL (≈ 35.8 µM); MIC (Cryptococcus neoformans): 20 µg/mL (≈ 35.8 µM); Activity (Candida albicans [7]): inactive; Activity (Candida albicans [8]): inactive |
| COc1cc(NC(C)CCCNC(=O)NCCCC[C@H](N)C(=O)O)c2nc(C(C)(C)C)ccc2c1 (some centres not stated) | Not Active | Not Active | Non-toxic | > 1000 µM | Not Active | inactive | inactive | inactive | inactive | inactive | inactive | – |
| COc1cc(NC(C)CCCNC(=O)CC[C@H](NC(=O)[C@@H](N)CCCCN)C(=O)O)c2nc(C(C)(C)C)ccc2c1 (some centres not stated) | Not Active | Not Active | Non-toxic | > 1000 µM | Not Active | inactive | inactive | inactive | inactive | inactive | inactive | Activity (Aspergillus fumigatus): inactive; IC50 (Cryptococcus neoformans): 15 µg/mL (≈ 26.2 µM); MFC (Cryptococcus neoformans): 20 µg/mL (≈ 34.9 µM); MIC (Cryptococcus neoformans): 20 µg/mL (≈ 34.9 µM); Activity (Candida albicans [7]): inactive; Activity (Candida albicans [8]): inactive |
| COc1cc(NC(C)CCCNC(=O)CC[C@@H](NC(=O)[C@H](N)CCCNC(=N)N)C(=O)O)c2ncccc2c1 (some centres not stated) | Not Active | Not Active | Non-toxic | > 1000 µM | Not Active | inactive | inactive | inactive | inactive | inactive | inactive | – |
| COc1cc(NC(C)CCCNC(=O)CC[C@@H](NC(=O)[C@H](N)CCCNC(=N)N)C(=O)O)c2nc(C(C)(C)C)ccc2c1 (some centres not stated) | Not Active | Not Active | Non-toxic | > 1000 µM | Not Active | inactive | inactive | inactive | inactive | inactive | inactive | – |
| COc1cc(NC(C)CCCNC(=O)CC[C@H](NC(=O)[C@@H](N)CCCCN)C(=O)O)c2ncccc2c1 (some centres not stated) | Not Active | Not Active | Non-toxic | – | Not Active | inactive | inactive | inactive | inactive | inactive | inactive | – |
| COc1cc(NC(C)CCCNC(=O)C[C@H](NC(=O)[C@@H](N)CCCN)C(=O)O)c2ncccc2c1 (some centres not stated) | – | – | – | – | – | – | inactive | inactive | inactive | inactive | inactive | – |
| COc1cc(NC(C)CCCNC(=O)C[C@@H](NC(=O)[C@H](N)CCCN)C(=O)O)c2ncccc2c1 (some centres not stated) | Not Active | Not Active | Non-toxic | > 1000 µM | Not Active | inactive | inactive | inactive | inactive | inactive | inactive | Activity (Aspergillus fumigatus): inactive; IC50 (Cryptococcus neoformans): 7 µg/mL (≈ 14.3 µM); MFC (Cryptococcus neoformans): 10 µg/mL (≈ 20.5 µM); MIC (Cryptococcus neoformans): 10 µg/mL (≈ 20.5 µM); Activity (Candida albicans [7]): inactive; Activity (Candida albicans [8]): inactive |
| O=C(O)c1cn(C2CC2)c2cc(N3CCNCC3)c(F)cc2c1=O [CIPROFLOXACIN] | – | – | – | – | – | – | – | – | – | – | – | MIC [6]: 0.63 µg/mL (≈ 1.9 µM) |
| COc1cc(NC(C)CCCNC(=O)CC[C@@H](NC(=O)[C@H](N)CCCN)C(=O)O)c2nc(C(C)(C)C)ccc2c1 (some centres not stated) | Not Active | Not Active | Non-toxic | > 1000 µM | Not Active | inactive | inactive | inactive | inactive | inactive | inactive | – |
| COc1cc(NC(C)CCCNC(=O)NCCC[C@@H](N)C(=O)O)c2ncccc2c1 (some centres not stated) | Not Active | Not Active | Non-toxic | > 1000 µM | Not Active | inactive | inactive | inactive | inactive | inactive | inactive | – |
